Test results: ChEMBL document CHEMBL4613292, “5,6-Dihydroxypyrimidine Scaffold to Target HIV-1 Nucleocapsid Protein” (ACS Med Chem Lett, 2020)
pEC50, pIC50: −log10 of the molar value. Active and inactive are the calls of the source. The calls are words filed in the database; no cut-off is given here.

How the values were obtained:
[1] = test system: Human immunodeficiency virus 1; assay: (§1) Inhibition of HIV1 Nucleocapsid protein (11 to 55 residues) assessed as reduction in NC-induced cTAR DNA destabilization by measuring intrinsic fluorescence using Alexa488-5'-cTAR-3'-Dabcyl oligonucleotide as substrate at 20 degree C incubated for 15 mins by fluorescence assay
Outline: (§2)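 Fluorescence NC-inhibition assay following destabilisation of cTAR DNA, the complement of the HIV-1 transactivation response element, dual-labelled with Alexa488 dye and Dabcyl quencher. NC protein at 1 μM, so the lowest measurable IC50 is 0.5 μM.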

[2] = as §1; design: species or system Human immunodeficiency virus 1; conditions: for pIC50: read-out: IC50; outline: as §2
[3] = test system: Human immunodeficiency virus 1; assay: (§3) Antiviral activity against wild-type HIV1 NL4-3 infected in human TZM-bl cells infected with supernatants from virus-infected human MT2 cells treated with compound for 48 to 72 hrs assessed as reduction in viral replication after 2 days by bright Glo-luciferase reporter gene assay based BiCycle assay; assay type: functional, organism-based; conditions: Human immunodeficiency virus 1, NL4-3, TZM
Outline: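 Two-round cell assay over the full replication cycle: MT-2 T cells are infected with wild-type reference strain NL4-3 in the first round, and reporter TZM-bl cells are infected in the second round. Values are given as mean ± deviation.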

[4] = Cytotoxicity against human HeLa cells assessed as reduction in cell viability; assay type: cell-based
[5] = as §3, with “Selectivity index, ratio of CC50 for human HeLa cells assessed as reduction in cell viability to EC50 for” for “Antiviral activity against”; assay type: toxicity; conditions: read-out: Ratio CC50/EC50
Outline: (§4)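 Selectivity index is CC50 from the respective cytotoxicity assay (HeLa or PBMC) divided by EC50 from the two-round MT-2/TZM-bl NL4-3 assay.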

[6] = Cytotoxicity against phytohemagglutinin and interleukin-2-stimulated human PBMC cells assessed as reduction in cell viability measured after 7 days by MTS assay; assay type: cell-based
[7] = as §3, with “Selectivity index, ratio of CC50 for human PBMC cells stimulated with phytohemagglutinin and interleukin-2 assessed as reduction in cell viability measured after 7 days by MTS assay to EC50 for” for “Antiviral activity against”; assay type: toxicity; conditions: read-out: Ratio CC50/EC50; outline: as §4
[8] = Half life in mouse plasma at 3 uM by LC-MS/MS analysis; assay type: ADME, cell-free
[9] = Half life in human plasma at 3 uM by LC-MS/MS analysis; assay type: ADME, cell-free
[10] = Half life in mouse hepatocytes at 3 uM by LC-MS/MS analysis; assay type: ADME, cell-based, Hepatocyte
[11] = Half life in human hepatocytes at 3 uM by LC-MS/MS analysis; assay type: ADME, cell-based, Hepatocyte
[12] = molecular target: Voltage-gated inwardly rectifying potassium channel KCNH2 (Homo sapiens, UniProt Q12809); assay: Displacement of Tracer Red from human ERG measured after 4 hrs by fluorescence polarization assay
[13] = molecular target: T1, Cytochrome P450 1A2 (Homo sapiens, UniProt P05177); assay: Inhibition of human microsomal CYP1A2 expressed in baculovirus infected insect cells using luciferin-1A2 as substrate preincubated with enzyme-substrate mixture for 30 mins followed by further incubation with NADPH for 30 mins by CYP450 luciferase Glo assay; assay type: ADME
T1 sequence (P05177 whole entry): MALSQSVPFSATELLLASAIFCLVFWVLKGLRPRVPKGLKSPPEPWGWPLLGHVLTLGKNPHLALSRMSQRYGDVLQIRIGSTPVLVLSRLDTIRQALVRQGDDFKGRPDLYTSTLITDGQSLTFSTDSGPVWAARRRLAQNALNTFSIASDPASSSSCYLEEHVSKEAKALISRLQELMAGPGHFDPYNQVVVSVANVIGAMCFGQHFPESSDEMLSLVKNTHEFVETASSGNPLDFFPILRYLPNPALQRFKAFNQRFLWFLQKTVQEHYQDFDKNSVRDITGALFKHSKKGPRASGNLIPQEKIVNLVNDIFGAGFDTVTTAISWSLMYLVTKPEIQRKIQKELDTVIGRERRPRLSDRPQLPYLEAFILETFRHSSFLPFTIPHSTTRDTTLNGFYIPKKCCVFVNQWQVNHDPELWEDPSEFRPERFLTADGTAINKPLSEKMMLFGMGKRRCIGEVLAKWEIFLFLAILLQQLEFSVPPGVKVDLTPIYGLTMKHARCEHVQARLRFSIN

[14] = molecular target: Cytochrome P450 2D6 (Homo sapiens, UniProt P10635); assay: Inhibition of human microsomal CYP2D6 expressed in baculovirus infected insect cells using luciferin-ME as substrate preincubated with enzyme/substrate mixture for 30 mins followed by further incubation with NADPH for 30 mins by CYP450 luciferase Glo assay; assay type: ADME
[15] = molecular target: Cytochrome P450 3A4 (Homo sapiens, UniProt P08684); assay: Inhibition of human microsomal CYP3A4 expressed in baculovirus infected insect cells using luciferin-IPA as substrate preincubated with enzyme/substrate mixture for 30 mins followed by further incubation with NADPH for 30 mins by CYP450 luciferase Glo assay; assay type: ADME
[16] = test system: Human immunodeficiency virus 1; assay: Antiviral activity against PI-resistant HIV1 11808; assay type: functional, organism-based; conditions: Human immunodeficiency virus 1, 11808
[17] = test system: Human immunodeficiency virus 1; assay: Antiviral activity against NRTI-resistant HIV1 7401; assay type: functional, organism-based; conditions: Human immunodeficiency virus 1, 7401
[18] = test system: Human immunodeficiency virus 1; assay: Antiviral activity against NNRTI-resistant HIV1 12231; assay type: functional, organism-based; conditions: Human immunodeficiency virus 1, 12231
[19] = test system: Human immunodeficiency virus 1; assay: Antiviral activity against INI-resistant HIV1 11845; assay type: functional, organism-based; conditions: Human immunodeficiency virus 1, 11845
[20] = test system: Human immunodeficiency virus 1; assay: as §1, with “Ratio” for “Inhibition”, “of IC50 for PI-resistant HIV1 11808 Nucleocapsid protein (11 to 55 residues) using Alexa488-5'-cTAR-3'-Dabcyl oligonucleotide as substrate to IC50 for” for “of”
[21] = test system: Human immunodeficiency virus 1; assay: as §1, with “Ratio” for “Inhibition”, “of IC50 for NRTI-resistant HIV1 7401 Nucleocapsid protein (11 to 55 residues) using Alexa488-5'-cTAR-3'-Dabcyl oligonucleotide as substrate to IC50 for” for “of”
[22] = test system: Human immunodeficiency virus 1; assay: as §1, with “Ratio” for “Inhibition”, “of IC50 for NNRTI-resistant HIV1 12231 Nucleocapsid protein (11 to 55 residues) using Alexa488-5'-cTAR-3'-Dabcyl oligonucleotide as substrate to IC50 for” for “of”
[23] = test system: Human immunodeficiency virus 1; assay: as §1, with “Ratio” for “Inhibition”, “of IC50 for INI-resistant HIV1 11845 Nucleocapsid protein (11 to 55 residues) using Alexa488-5'-cTAR-3'-Dabcyl oligonucleotide as substrate to IC50 for” for “of”
[24] = Half life in C57BL/6 mouse at 2 mg/kg, iv or 5 mg/kg, po administered as single dose measured up to 24 hrs by LC-MS/MS analysis; assay type: ADME, organism-based; conditions: in vivo
[25] = Volume of distribution at steady state in C57BL/6 mouse at 2 mg/kg, iv or 5 mg/kg, po administered as single dose measured up to 24 hrs by LC-MS/MS analysis; assay type: ADME, organism-based; conditions: in vivo, read-out: Vdss
[26] = Clearance in C57BL/6 mouse at 2 mg/kg, iv or 5 mg/kg, po administered as single dose measured up to 24 hrs by LC-MS/MS analysis; assay type: ADME, organism-based; conditions: in vivo
[27] = Oral bioavailability in C57BL/6 mouse at 5 mg/kg administered as single dose measured up to 24 hrs by LC-MS/MS analysis; assay type: ADME, organism-based; conditions: in vivo
Outline: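 C57BL/6 mice were dosed 5 mg/kg orally, with a 2 mg/kg iv reference arm. Plasma was sampled at eight time points up to 24 h.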

[28] = molecular target: Human immunodeficiency virus type 1 integrase (Human immunodeficiency virus 1) (UniProt Q7ZJM1); assay: Inhibition of wild type recombinant HIV1 His6-tagged integrase expressed in Escherichia coli BL21 using 18 nucleotide 3'-biotin labeled DNA acceptor as substrate upto 10 uM preincubated for 1 hr followed by substrate addition and further incubated for 90 mins in presence of recombinant LEDGF/p75 by HTRF assay
Sequence of Human immunodeficiency virus type 1 integrase (Human immunodeficiency virus 1) (Q7ZJM1 as listed by the source): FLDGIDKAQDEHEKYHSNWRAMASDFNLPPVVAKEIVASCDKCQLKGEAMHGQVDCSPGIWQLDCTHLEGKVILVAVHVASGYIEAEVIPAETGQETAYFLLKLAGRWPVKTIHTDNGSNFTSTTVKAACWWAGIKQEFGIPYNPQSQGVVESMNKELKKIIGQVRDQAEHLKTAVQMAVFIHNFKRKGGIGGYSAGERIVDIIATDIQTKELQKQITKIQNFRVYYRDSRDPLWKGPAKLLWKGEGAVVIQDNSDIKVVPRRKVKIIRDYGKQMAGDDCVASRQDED

Sequence of Cytochrome P450 3A4 (P08684 whole entry): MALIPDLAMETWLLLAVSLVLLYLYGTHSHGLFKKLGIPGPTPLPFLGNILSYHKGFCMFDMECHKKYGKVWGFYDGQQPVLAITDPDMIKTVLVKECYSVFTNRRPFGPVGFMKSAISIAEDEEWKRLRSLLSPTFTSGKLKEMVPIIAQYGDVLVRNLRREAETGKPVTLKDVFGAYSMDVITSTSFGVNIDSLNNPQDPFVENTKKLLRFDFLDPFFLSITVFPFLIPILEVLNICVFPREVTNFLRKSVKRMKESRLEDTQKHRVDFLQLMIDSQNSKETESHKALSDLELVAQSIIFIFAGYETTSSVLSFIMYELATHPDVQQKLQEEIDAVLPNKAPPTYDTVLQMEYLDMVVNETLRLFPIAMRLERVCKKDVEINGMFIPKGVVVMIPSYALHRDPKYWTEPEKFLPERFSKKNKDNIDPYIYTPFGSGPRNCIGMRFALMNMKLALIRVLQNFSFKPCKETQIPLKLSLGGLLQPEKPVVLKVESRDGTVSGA
Sequence of Voltage-gated inwardly rectifying potassium channel KCNH2 (Q12809 whole entry): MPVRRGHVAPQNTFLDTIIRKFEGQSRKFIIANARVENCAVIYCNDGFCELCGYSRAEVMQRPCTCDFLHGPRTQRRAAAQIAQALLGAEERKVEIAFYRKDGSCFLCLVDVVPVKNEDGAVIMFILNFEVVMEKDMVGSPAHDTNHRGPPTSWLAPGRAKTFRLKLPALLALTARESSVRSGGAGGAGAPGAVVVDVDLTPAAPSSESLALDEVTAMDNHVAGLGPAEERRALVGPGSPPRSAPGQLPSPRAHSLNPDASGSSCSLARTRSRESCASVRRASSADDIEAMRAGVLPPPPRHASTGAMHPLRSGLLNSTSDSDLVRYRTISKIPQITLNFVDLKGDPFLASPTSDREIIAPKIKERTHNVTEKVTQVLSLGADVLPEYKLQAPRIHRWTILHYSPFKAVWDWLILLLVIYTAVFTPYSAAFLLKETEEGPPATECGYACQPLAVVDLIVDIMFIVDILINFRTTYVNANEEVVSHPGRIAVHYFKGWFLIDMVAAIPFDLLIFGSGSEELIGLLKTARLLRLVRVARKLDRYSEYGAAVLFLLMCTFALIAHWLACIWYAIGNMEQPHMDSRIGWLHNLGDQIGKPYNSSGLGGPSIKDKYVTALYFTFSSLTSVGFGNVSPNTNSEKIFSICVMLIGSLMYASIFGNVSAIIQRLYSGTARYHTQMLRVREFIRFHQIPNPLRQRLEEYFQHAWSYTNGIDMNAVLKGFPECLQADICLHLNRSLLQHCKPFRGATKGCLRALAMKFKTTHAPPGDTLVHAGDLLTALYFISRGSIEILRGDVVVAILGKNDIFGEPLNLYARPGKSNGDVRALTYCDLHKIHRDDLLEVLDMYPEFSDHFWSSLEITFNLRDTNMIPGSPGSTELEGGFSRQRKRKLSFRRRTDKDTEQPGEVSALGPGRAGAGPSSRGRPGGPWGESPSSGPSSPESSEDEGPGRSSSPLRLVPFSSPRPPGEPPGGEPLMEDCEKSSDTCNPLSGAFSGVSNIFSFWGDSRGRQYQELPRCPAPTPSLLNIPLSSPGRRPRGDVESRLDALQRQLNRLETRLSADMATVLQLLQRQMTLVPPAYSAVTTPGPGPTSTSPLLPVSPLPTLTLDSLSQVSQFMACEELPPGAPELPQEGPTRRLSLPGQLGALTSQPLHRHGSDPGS
Sequence of Cytochrome P450 2D6 (P10635 whole entry): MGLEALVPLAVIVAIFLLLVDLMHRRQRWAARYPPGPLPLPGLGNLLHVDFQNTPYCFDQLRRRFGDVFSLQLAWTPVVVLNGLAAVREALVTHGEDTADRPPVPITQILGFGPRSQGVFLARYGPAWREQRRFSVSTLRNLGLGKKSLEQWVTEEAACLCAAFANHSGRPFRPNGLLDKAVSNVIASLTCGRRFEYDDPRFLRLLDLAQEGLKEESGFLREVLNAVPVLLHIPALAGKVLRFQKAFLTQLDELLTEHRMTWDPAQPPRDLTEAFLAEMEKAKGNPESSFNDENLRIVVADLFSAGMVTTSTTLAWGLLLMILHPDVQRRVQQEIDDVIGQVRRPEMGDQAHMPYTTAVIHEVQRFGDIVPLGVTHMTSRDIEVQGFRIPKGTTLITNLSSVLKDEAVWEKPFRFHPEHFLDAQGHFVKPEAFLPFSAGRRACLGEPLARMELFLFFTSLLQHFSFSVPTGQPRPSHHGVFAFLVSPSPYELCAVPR

SMILES | IC50 [2] | pIC50 [2] | pEC50 [3] | CC50 [4] | selectivity ratio [5] | CC50 at 168 h [6] | selectivity ratio at 7 days [7] | other results
Cc1ccc(-c2nc(O)c(O)c(C(=O)N[C@H](C)C3CCCCC3)n2)nc1 |  |  |  |  |  |  |  | IC40 [1]: 20 µM
CCNC(=O)c1nc(-c2ccccn2)nc(O)c1O | Not Active |  |  |  |  |  |  | 
O=C(NCc1ccccc1)c1nc(-c2ccccn2)nc(O)c1O | Not Active |  |  |  |  |  |  | 
C[C@@H](NC(=O)c1nc(-c2cc(C(F)(F)F)ccn2)nc(O)c1O)C1CCCCC1 |  | 4.92 | 6.40 | 6 µM | 15 | 1.1 µM | 3 | half-life at 3 µM [8]: > 1 h; half-life at 3 µM [9]: > 1 h; half-life at 3 µM [10]: 2.4 h; half-life at 3 µM [11]: > 4 h; pIC50 [12]: < 4.52; pIC50 [13]: < 4.52; pIC50 [14]: < 4.52; pIC50 [15]: < 4.52
O=C(NC1CCCCC1)c1nc(-c2ccccn2)nc(O)c1O |  | 3.52 |  |  |  |  |  | 
CC(c1ccccc1)c1nc(O)c(O)c(C(=O)NCC2CCCCC2)n1 (stereo not drawn) | Not Active |  |  |  |  |  |  | 
O=C(NCC1CCCCC1)c1nc(-c2ccccc2)nc(O)c1O | Not Active |  |  |  |  |  |  | 
C[C@@H](NC(=O)c1nc(-c2ccc(C(F)(F)F)cn2)nc(O)c1O)C1CCCCC1 |  | 4.64 |  |  |  |  |  | 
O=C(NCC1CCCCC1)c1nc(-c2ccncc2)nc(O)c1O | Not Active |  |  |  |  |  |  | 
C[C@@H](NC(=O)c1nc(-c2ccccn2)nc(O)c1O)C1CCCCC1 |  | 4.38 | 6.15 | 3.2 µM | 5 | 3 µM | 4 | 
C[C@@H](NC(=O)c1nc(-c2cc(Cl)ccn2)nc(O)c1O)C1CCCCC1 |  | 5.70 | 7.00 | 3 µM | 30 | 2.5 µM | 25 | pEC50 [16]: 7.70; pEC50 [17]: 8.00; pEC50 [18]: 7.10; pEC50 [19]: 7.15; Ratio IC50 [20]: 0.2; Ratio IC50 [21]: 0.1; Ratio IC50 [22]: 0.8; Ratio IC50 [23]: 0.7; half-life at 3 µM [8]: > 6 h; half-life at 3 µM [9]: > 6 h; half-life at 3 µM [10]: 1.7 h; half-life at 3 µM [11]: > 4 h; pIC50 [12]: < 4.52; pIC50 [13]: < 4.52; pIC50 [14]: < 4.52; pIC50 [15]: < 4.52; half-life [24]: 3.1 h; Vd [25]: 1.2 L/kg; clearance [26]: 2.23 L/h/kg; bioavailability [27]: 40%
Cc1ccnc(-c2nc(O)c(O)c(C(=O)N[C@@H](C)C3CCCCC3)n2)c1 |  | 4.39 |  |  |  |  |  | 
O=C(NCC1CCCCC1)c1nc(-c2ccccn2)nc(O)c1O |  | 3.78 | 5.92 | 3.6 µM | 3 | 2.6 µM | 2 | inhibition [28]: inactive
Cc1ccnc(-c2nc(O)c(O)c(C(=O)N[C@H](C)C3CCCCC3)n2)c1 |  | 5.10 | 6.70 | 2.7 µM | 13 | 3.1 µM | 16 | 
